Source: PubChem BioAssay (several laboratories)
TRAIL sens C8: caspase-8 TRAIL sensitization; AID 624354; NB7+C8 cells + TRAIL, ATPlite viability luminescence; inhibition (viability loss, TRAIL sensitization), % at 10 µM; 360,000 tested, 1% active;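 active = compounds causing at least 50% loss of cell viability in the single-dose screen, relative to plate controls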
FLuc stim CS: affects firefly luciferase, flagging false hits in luciferase stimulation screens; 200,000 tested, under 10 active; P08659; activation factor at 10 µM; ATPlite luciferase biochemical, luminescence, 10 min; 0 = ATP-free wells, 1 = DMSO control; AID 1027;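 active = luciferase activation factor, scaled between plate controls, of at least 2 with compound at 10 µM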
Target sequence (P08659 whole entry, looked up): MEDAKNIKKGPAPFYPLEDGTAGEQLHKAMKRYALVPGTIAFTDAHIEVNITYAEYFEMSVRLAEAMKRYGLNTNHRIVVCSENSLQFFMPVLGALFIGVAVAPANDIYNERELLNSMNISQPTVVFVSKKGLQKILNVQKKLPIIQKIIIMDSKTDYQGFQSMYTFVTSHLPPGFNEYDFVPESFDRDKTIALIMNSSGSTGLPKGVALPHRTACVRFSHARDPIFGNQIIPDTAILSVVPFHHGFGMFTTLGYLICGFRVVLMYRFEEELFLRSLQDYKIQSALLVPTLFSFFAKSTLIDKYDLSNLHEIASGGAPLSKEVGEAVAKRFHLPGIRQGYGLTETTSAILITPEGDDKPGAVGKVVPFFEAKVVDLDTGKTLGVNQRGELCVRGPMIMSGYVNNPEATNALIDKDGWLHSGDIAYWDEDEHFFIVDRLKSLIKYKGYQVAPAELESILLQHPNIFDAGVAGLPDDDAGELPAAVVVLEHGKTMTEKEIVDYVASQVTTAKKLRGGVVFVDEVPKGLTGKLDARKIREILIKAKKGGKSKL
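System: cell-free luciferase reagent; medium: PBS as buffer for the ATP substrate; doses: test compounds dosed from 2 mM stocks in 100% DMSO; incubation: 10 min, room temperature; measured by: luminescence from luciferase reaction; read-out: luciferase activation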
FLuc inhib CS: Photinus pyralis luciferase inhibition counter-screen; P08659; ATPLite firefly luciferase biochemical luminescence, 10 min; inhibition, % at 10 µM; 200,000 tested, 1.5% active; AID 1006;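 active = inhibition above about 50% when tested at 10 µM, limit read from the data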
APP 5'UTR act: activates APP 5'UTR luciferase reporter. SH-SY5Y APP 5'UTR luciferase reporter, luminescence; zero percent = DMSO vehicle wells. activation, % at 2 µM. 190,000 tested, 1% active. AID 1276;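 active = activation above a set limit, based on mean plus 3 SD of controls, cut at about 140% in these data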
PPC-1+TRAIL kill: PPC-1 cancer cell killing with TRAIL present | PPC-1 cells + TRAIL, ATPLite viability luminescence | cell killing (% activity), % at 4 µM or 5 µM | 220,000 tested, 0.41% active | AID 1443;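 active = cell killing above 50% in the first pass at 4 µM, then a duplicate retest at 5 µM averaging 50% or more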;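 also: plate controls were cells with TRAIL plus DMSO for no effect and medium-only wells lacking cells for full effect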
NF-kB expr up: raises NF-kB expression in human neuronal cells; NF-kB reporter expression; stronger effect = higher value; fold change at 12.5 µM; 190,000 tested, 1.6% active; in the data active = fold change above about 3.3
* hit, by the source's call; . = not tested or not shown. The list is not random: actives were taken first. Their share in the collection is about 2.2%.

SMILES	TRAIL sens C8	FLuc stim CS	FLuc inhib CS	APP 5'UTR act	PPC-1+TRAIL kill	NF-kB expr up
CC(=O)C1CCC2C3CCC4CC(O)CCC4(C)C3CCC12C (configuration not stated)	-8	.	.	.	.	.
Cc1nc2cc(C(F)(F)F)ccc2n1C1CCN(Cc2nnnn2Cc2ccc3c(c2)OCO3)CC1	58*	1	1	4	17	0.33
CCCC[C@@H](C)C[C@@H](C)C(=O)N(C)[C@@H](CC(C)C)C(=O)N[C@H](C(=O)N(C)[C@H](C(=O)N1C[C@@H](O)C[C@H]1C(=O)N1C(=O)C=C[C@@H]1C)C(C)C)C(C)OC(C)=O (some centres not stated)	89*	.	.	.	.	.
COc1cc2cc(C(=O)N3CC(COS(C)(=O)=O)c4ccc(O)cc43)[nH]c2c(OC)c1OC (configuration not stated)	91*	.	.	.	.	.
C[C@]12CCC3C(CC[C@H]4C[C@@H](O)CC[C@]34C)[C@H]1C=CC2=O (some centres not stated)	-6	.	.	.	.	.
CSCCC(c1nnnn1Cc1ccccc1)N1CCC(n2c(=O)[nH]c3ccccc32)CC1 (configuration not stated)	47	.	.	.	.	.
C[N+]12CCC(CC1)C(C(O)(c1ccccc1)c1cccs1)C2 (configuration not stated)	-3	1	-3	-7	4	4.1*
CC12CCC(O)CC1CCC1C2CCC2(C)C(C3=CC(=O)OC3)C(O)CC12O (configuration not stated)	58*	.	.	.	.	.
CC(C)(O)/C=C/C(=O)C(C)(O)C1C(O)CC2(C)C3CC=C4C(C=C(O)C(=O)C4(C)C)C3(C)C(=O)CC12C (configuration not stated)	62*	.	.	.	.	.
CCOC(=O)[C@]12Cc3cc(Cl)ccc3[C@H]1N(C1CCCCC1)C(=O)c1cc(OC)ccc12	96*	.	.	.	.	.
COc1ccc(-n2nnnc2C(c2cc3ccccc3o2)N2CCC(n3c(=O)[nH]c4ccccc43)CC2)cc1 (configuration not stated)	66*	.	.	.	.	.
C[C@H]1CC[C@@H]2[C@@H](C)[C@H]3[C@H](C[C@H]4[C@@H]5CC=C6C[C@@H](O[C@@H]7O[C@H](CO)[C@H](O)[C@H](O[C@@H]8O[C@H](CO)[C@@H](O)[C@H](O)[C@H]8O)[C@H]7O[C@@H]7O[C@@H](C)[C@H](O)[C@@H](O)[C@H]7O)CC[C@]6(C)[C@H]5CC[C@]34C)N2C1	11	1	-2	11	2	1.7
CCOP(=O)(OCC)C(NC(=O)CC(C)C)C(Cl)(Cl)Cl (configuration not stated)	2	1.1	-6	1	30	1.2
O=C1NCN(c2ccccc2)C12CCN(C(c1cc3ccccc3o1)c1nnnn1Cc1ccccc1)CC2 (configuration not stated)	-10	.	.	.	.	.
CCCOC(=O)c1ccc(-[n+]2c(-c3ccccc3)cc(-c3ccccc3)cc2-c2ccccc2)cc1	58*	.	.	.	.	.
c1ccc2sc(NC3=NCCN3)nc2c1	-2	0.9	10	10	20	2.4
COC(=O)C1=C(c2ccc(-c3ccccc3)c(F)c2)C[C@@H]2CC[C@H]1N2C(=O)NC1Cc2ccccc2C1	-4	.	.	.	.	.
CCN(CCCl)c1cc(CN(C)C)cc(NC(=O)c2ccc(C(=O)Nc3cc(CN(C)C)cc(N(CC)CCCl)c3)cc2)c1	95*	.	.	.	.	.
O=[N+]([O-])c1ccc(Cl)c([N+](=O)[O-])c1	81*	.	.	.	.	.
C/C(=C\c1ccc(N(C)C)cc1)[N+](=O)[O-]	50*	0.9	6	-32	36	3.1
COc1ccc(CNC(C)Cc2cccs2)cc1 (configuration not stated)	1	1	-4	3	14	1
CN1/C(=C\C=Nc2ccccc2)C(C)(C)c2ccccc21	3	1.1	-8	14	13	0.56
CC1=CC2OC3CC4OC(=O)C=CC=CC(C(C)O)OCC(O)C5(C)OC5C(=O)OCC2(CC1O)C4(C)C31CO1 (configuration not stated)	67*	.	.	.	.	.
CC(=O)OC1CC(OC2C(O)CC(OC3C(O)CC(OC4CCC5(C)C(CCC6C5CC(O)C5(C)C(C7=CC(=O)OC7)CCC65O)C4)OC3C)OC2C)OC(C)C1OC1OC(CO)C(O)C(O)C1O (configuration not stated)	67*	.	.	.	.	.
CCC(COC(=O)NC)NC(=O)Oc1ccccc1 (configuration not stated)	-13	1	-5	-6	-14	0.96
SMILES	TRAIL sens C8	FLuc stim CS	FLuc inhib CS	APP 5'UTR act	PPC-1+TRAIL kill	NF-kB expr up
CC(C)[C@]12O[C@H]1[C@@H]1O[C@]13[C@]1(O[C@H]1C[C@H]1C4=C(CC[C@@]13C)C(=O)OC4)[C@@H]2O	.	1	0	.	44	.
Cc1nc2cc(C(F)(F)F)ccc2n1C1CCN(Cc2nnnn2Cc2cccs2)CC1	23	1	-4	20	-5	0.66
C1=C(CCNCc2ccccc2)CCCC1	2	1	-2	-13	9	1
COc1ccc(P2(=O)Nc3ccccc3N2)cc1	5	1	0	171*	-4	1.1
CNC(=O)Oc1ccc(-c2cn3cc(C)ccc3n2)cc1	93*	0	97*	49	88*	5*
CC1=CC2OC3CC4OC(=O)C=CC=CC(=O)OCCC(C)C(O)C(=O)OCC2(CC1)C4(C)C31CO1 (configuration not stated)	56*	.	.	.	.	.
CCOC(=O)[C@]12Cc3c(cc(OC)c(OC)c3OC)[C@H]1N(C1CCCCC1)C(=O)c1ccccc12	90*	.	.	.	.	.
Cc1ccc(C[n+]2c(-c3ccc(C)cc3)cc(-c3ccc(C)cc3)cc2-c2ccc(C)cc2)cc1	63*	.	.	.	.	.
C[C@]12CC[C@H](O)C[C@H]1CC[C@@H]1[C@@H]2CC[C@]2(C)[C@@H](C3=CC(=O)OC3)CC[C@]12O	37	.	.	.	.	.
CCOC(=O)c1c(N)n(CCCOC(=O)c2ccco2)c2nc3ccccc3nc12	52*	1.1	-8	8	21	0.64
O=c1[nH]c2ccccc2n1C1CCN(C(c2cccc3ccccc23)c2nnnn2-c2ccc3c(c2)OCCO3)CC1 (configuration not stated)	19	.	.	.	.	.
CCN(CCO)c1ccc(N=Cc2c(O)n(C)c(=S)[nH]c2=O)cc1	8	.	.	.	-7	.
O=c1[nH]c2ccccc2n1C1CCN(C(c2cc3ccccc3o2)c2nnnn2-c2ccc3c(c2)OCCO3)CC1 (configuration not stated)	86*	.	.	.	.	.
Cc1ccccc1-[n+]1c(-c2ccccc2)cc(-c2ccccc2)cc1-c1ccccc1	67*	.	.	.	.	.
CCOC(=O)[C@]12Cc3cc(Cl)ccc3[C@H]1N(C)C(=O)c1cc(OC)ccc12	17	.	.	.	.	.
C=C(C)[C@H]1CN[C@H](C(=O)O)[C@H]1CC(=O)O	-6	.	.	.	.	.
Nc1c2c(nc3sc4c(c13)CCCC4)CCCC2	18	0.8	22	55	18	2.1
Oc1ccccc1-[n+]1c(-c2ccccc2)cc(-c2ccccc2)cc1-c1ccccc1	31	.	.	.	.	.
COc1ccccc1CCNC1CCC(C(C)(C)C)CC1 (configuration not stated)	16	1	-2	16	29	1.3
CCOC(=O)[C@]12Cc3cc(OC)ccc3[C@H]1N(C)C(=O)c1cc(OC)ccc12	23	.	.	.	.	.
